Screening data (PubChem BioAssay)
Compounds with a hit are over-represented: about 2.9% of the library has one in this group of screens.
proKLK7 act: proKLK7 (human) activation, primary screen | 370,000 tested, 0.9% active | purified proKLK7, EDANS-DABCYL substrate fluorescence; 100% is mature enzyme control, 0% vehicle | activation, % at 7 µM | P49862 | AID 652039;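 active = activation above the mean of all tested compounds plus 3 SD, computed per campaign excluding outliers beyond control limits, cut at about 13% in these data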
Target sequence (P49862 whole entry, looked up): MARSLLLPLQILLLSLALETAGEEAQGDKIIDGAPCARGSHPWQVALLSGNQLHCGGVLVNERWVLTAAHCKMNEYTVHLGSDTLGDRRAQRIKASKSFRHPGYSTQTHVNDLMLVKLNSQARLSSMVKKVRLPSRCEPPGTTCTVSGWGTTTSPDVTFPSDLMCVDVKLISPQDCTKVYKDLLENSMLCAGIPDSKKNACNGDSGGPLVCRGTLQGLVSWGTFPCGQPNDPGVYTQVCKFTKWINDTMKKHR
Runt-SMMHC FRET: blocks binding of human RUNX1 Runt domain to CBFb-SMMHC; Q01196+Q13951; Cerulean-Runt/Venus-CBFb-SMMHC FRET ratio 530/480, 1 h; inhibition, % at 20 µM; 220,000 tested, 0.74% active; AID 1434;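 active = mean inhibition across duplicate retests at 20 µM reaching about 50%, limit read from the data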;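 also: inhibitors lower the FRET ratio by blocking Runt binding to CBFb-SMMHC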
Runt-CBFb FRET: blocks binding of human RUNX1 Runt domain to CBFb; 220,000 tested, 0.46% active; inhibition, % at 20 µM; AID 1496; Cerulean-Runt/Venus-CBFb FRET ratio 530/480, 1 h;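 active = inhibition over about 50% at 20 µM in the single-dose screen, limit read from the data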
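Assay system: Cerulean-tagged RUNX1 Runt domain (FRET donor) fusion protein / Amount: 100 nM each of Venus-CBFb and Cerulean-Runt domain / Medium: Tris buffer pH 7.5 with salts and BSA / Also added: Venus-CBFb 100 nM / Schedule: 1 h complex formation plus 1 h compound treatment, room temperature / Signal: FRET fluorescence / Read-out: loss of energy transfer signal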
RanGTP-Imp inh: disruptors of Ran-importin-beta complex formation – biochemical, FRET, CFP-Ran, YFP-importin-beta, homogeneous, primary screen; cell-free CFP-Ran/YFP-importin-beta FRET ratio; inhibition, % (test concentration not listed); 300,000 tested, 1.1% active;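 active = more than half of the replicate wells show a fall in the fluorescence ratio signal beyond about 16%, limit read from the data, passing the limit was not always enough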
AI-2 QS mod: Vibrio harveyi AI-2 quorum sensing modulation | Vibrio harveyi JMH597 AI-2 luminescence/OD600 ratio, 9 h; hits give low values; strain lacks LuxN and CqsS sensors; 0 = neutral-control median | activity change, % at 7.5 µM | 300,000 tested, 0.4% active; in the data active = activity change below about -75%, passing the limit was not always enough;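 also: luminescence divided by OD600 gain over 9 h not by final OD600 alone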
Wee1 stabilizer: blocks degradation of human Wee1 kinase | P30291 | HeLa Luc-Wee1K328M stability, luciferase luminescence; 100% = proteasome inhibitor MG132 effect | reporter increase, % at 5 µM | 220,000 tested, 1.2% active | AID 1321;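 active = activation above the mean of all tested compounds plus 3 SD, set per screening run, cut at about 8.8% in these data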;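 also: cells exposed to compound for 20 h before luminescence read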
proKLK7 act conf: proKLK7 activation, confirmation | shares compounds with proKLK7 act | purified proKLK7, EDANS-DABCYL substrate fluorescence; scaled: vehicle 0, mature enzyme 100 | activation, % at 7 µM | 3,200 tested, 68% active;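 active = activation, as change over the incubation, above the mean of all tested compounds plus 3 SD, cut at about 13% in these data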
EDANS interfere: fluorescence interference counter-screen for KLK7 activators; shares compounds with proKLK7 act; EDANS-DABCYL substrate fluorescence interference, no enzyme, 4 h; solvent 0%, active enzyme control 100%; activation, % at 7 µM; 3,200 tested, 80% active;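 active = activation above the all-compound mean plus 3 SD, ignoring values outside control-based bounds, cut at about 4.8% in these data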;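 also: value is the 4 h activation minus the activation read at time zero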
EDANS interf: EDANS fluorescence interference in dose response, no enzyme | shares compounds with proKLK7 act | EDANS-DABCYL peptide fluorescence interference | EC50, µM | 250 tested, 20% active | AID 720493;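 active = compounds that raise the fluorescence signal in this interference counterscreen, with EC50 at or below 10 µM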;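 also: intact quenched peptide substrate alone read at 355 nm excitation and 520 nm emission; signal is fluorescence gain from T0 to T4 after four hours at room temperature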
Hits are given with their value; – = inactive; ? = inconclusive; · = no result given; ! = repeats disagree.

SMILES	proKLK7 act	Runt-SMMHC FRET	Runt-CBFb FRET	RanGTP-Imp inh	AI-2 QS mod	Wee1 stabilizer	proKLK7 act conf	EDANS interfere	others
Nc1ccc(-c2nnc(-c3ccc(N)cc3)o2)cc1	18	·	·	–	–	·	36	44
CNc1cnc(-c2cccc(C(=O)N3CCOCC3)c2)cn1	14.2	·	·	·	·	·	14.9	20.1
CN1C(=O)/C(=C/c2coc3ccc(O)cc3c2=O)SC1=S	–	–	–	?	–	–	·	·
N=c1c(C(=O)NCC2CCCO2)cc2c(=O)n3ccccc3nc2n1C1CCCC1 (configuration not stated)	106	·	·	186	–	·	42	30	EDANS interf=–
Cc1nn(CC(=O)NC2(C#N)CCCCC2)c(C)c1[N+](=O)[O-]	–	·	·	·	·	·	·	·
CC(C)C(c1nnnn1Cc1ccccc1)N(CCCO)Cc1cc2cc3c(cc2[nH]c1=O)OCO3 (configuration not stated)	–	–	–	–	–	–	·	·
COC(=O)c1cnn2c(C(F)(F)F)cc(-c3ccc(F)cc3)nc12	–	–	–	–	–	–	·	·
O=C(CCCCCN1C(=O)c2ccccc2C1=O)Oc1ccc2c3c(c(=O)oc2c1)CCC3	31	–	–	–	–	–	215	146
O=C(O)c1nc(-c2ccccc2)c(C(=O)NC2CC2)[nH]1	–	·	·	·	·	·	·	·
CCN(Cc1ccccc1)C(=O)CCS(=O)(=O)c1ccc2c(c1)NC(=O)CO2	–	·	·	–	–	·	·	·
Nc1c2ccccc2nc2ccccc12	14!	82	–	175	–	–	52	71
Cc1ccc(-n2nc(C)c3c2NC2=C(C(=O)CC(C)(C)C2)C3c2ccccc2OCC(=O)O)cc1 (configuration not stated)	44	–	–	–	–	–	33	35
CNC(=S)NNC(=O)c1sc2cc(C(F)(F)F)cnc2c1-c1cccnc1	13.8	–	–	–	–	–	15.7	22.0
CCN(CC)C(=O)COc1ccc2oc(-c3ccco3)cc(=O)c2c1	28	–	–	–	–	–	52	55
N#CC1=C(N)SC(N)=C(C#N)C1CCc1ccccc1	–	–	–	?	–	–	·	·
COc1ccccc1C(=O)NCCC(=O)NCC1COc2ccccc2O1 (configuration not stated)	–	·	·	·	·	·	·	·
COCCNC(=O)c1cc2c(=O)n3cccc(C)c3nc2n1C	–	–	–	–	–	·	·	·
Cc1c(-c2ccccc2)c(=O)oc2cc(O)ccc12	25	·	·	?	–	·	65	69
CCOP(=O)(OCC)c1nc(-c2cccc3ccccc23)oc1N1CCOCC1	63.1	–	–	–	–	–	63.2	58.1
CNc1nc(-c2ccccc2)c2sccc2n1	26	·	·	·	·	·	16	20
CC(C)C(NS(=O)(=O)c1ccc2c3c(cccc13)C(=O)N2)C(=O)O (configuration not stated)	25	–	–	–	–	–	23	33
CCn1c(CSc2nc3ccccc3[nH]2)nc2cc(C(=O)O)ccc21	–	–	–	–	–	–	·	·
Cc1oc2cc3oc(=O)c(CCC(=O)NCCC(=O)O)c(C)c3cc2c1C	–	·	·	–	–	·	·	·
CC(=O)Oc1ccc2cc(-c3cccnc3)c(=O)oc2c1	266	·	·	·	·	·	72	72
Nc1ccc(-c2nc3cc(N)ccc3n2CCO)cc1	68	–	–	–	–	–	66	69
SMILES	proKLK7 act	Runt-SMMHC FRET	Runt-CBFb FRET	RanGTP-Imp inh	AI-2 QS mod	Wee1 stabilizer	proKLK7 act conf	EDANS interfere	others
CCN(CC)Cc1c(O)ccc2c(=O)c(-c3ccccc3OC)coc12	85	·	·	–	–	·	51	74
CN(Cc1c(C(=O)N2CCCCCCC2)nc2ccc(Cl)cn12)C1CCOC1 (configuration not stated)	–	·	·	–	–	·	·	·
Cc1cc(=O)oc2c3c(cc(OCC(=O)N[C@@H](C)C(=O)O)c12)OC(C)(C)CC3	63.9	·	·	–	–	·	62.0	73.3
COc1cc(Cn2c3ccc(NC(=O)CCc4ccc(O)cc4)cc3c(=O)n2C)ccc1F	13	·	·	·	·	·	–	10
COc1ccccc1N1C(=O)c2ccccc2NC1c1ccc(O)cc1 (configuration not stated)	23	·	·	–	–	·	20	26
c1ccn2c(c1)nc1c2nc2ccccn21	81	72	–	–	–	–	70	73
O=C(CSc1nnc(-c2ccccc2)n1-c1ccc(Cl)cc1)Nc1ccc(OCc2ccccc2)cc1	–	·	·	·	·	·	·	·
CCOC(=O)C1=NN(c2ccccc2)C2C(=O)N(c3ccccc3OC)C(=O)C12 (configuration not stated)	19	–	–	–	–	–	–	–
CCOC(=O)CCNCc1ccc(F)cc1	–	–	–	–	–	–	·	·
COCCCNC(=O)CSc1nc2ccccc2c(=O)n1CCc1ccc(S(N)(=O)=O)cc1	–	·	·	–	–	·	·	·
CC(C)Cn1c(N)c(C(=O)COC(=O)c2nccnc2N)c(=O)n(C)c1=O	13	·	·	·	·	·	–	–
CCOC(=O)c1cnn(-c2sc(C(=O)OCC)c(C)c2C(=O)OCC)c1N	18	·	·	–	–	–	–	–
COC(=O)C1=CN(CC2CCCO2)C=C(C(=O)OC)C1c1ccsc1 (configuration not stated)	27.4	134.4	87.6	–	–	–	33.7	18.3	EDANS interf=–
Cc1cc(O)ccc1NS(=O)(=O)c1ccc2c3c(cccc13)C(=O)N2	81	·	·	–	–	·	86	98
O=C(c1ccnc(Cl)c1)N1CCCC(N2CCN(c3ccccc3F)CC2)C1 (configuration not stated)	–	·	·	–	–	·	·	·
COc1ccc(CCNC(=O)CSc2nn(-c3ccccc3)c(=S)s2)cc1	–	–	–	–	–	–	·	·
